Experimental findings from ChEMBL document CHEMBL1139312, “Synthesis and SAR of 6-chloro-4-fluoroalkylamino-2-heteroaryl-5-(substituted)phenylpyrimidines as anti-cancer agents” (Bioorg Med Chem, 2009) are described below.

One data set relates to COLO 205. As to the kind of experiment: Antiproliferative activity against human COLO205 cells after 24 hrs by MTS assay. The class given is functional, cell-based. (Tetrazolium dyes change colour on reduction, which living cells bring about.)
Data set [1] concerns KB. As to the kind of experiment: Antiproliferative activity against human KB cells after 3 days by SRB assay. It counts as functional, cell-based. The settings on record: 72 h.
Data set [2] is described as follows: Antiproliferative activity against human KB 8.5 cells after 3 days by SRB assay. It counts as functional, cell-based. As to conditions: 72 h. Background: The SRB assay estimates cell density from bound dye.
Data set [3] in a line: Antiproliferative activity against human KBV1 cells after 3 days by SRB assay. It counts as functional, cell-based. As to conditions: KB-V1, 72 h.
The nature of data set [4]: Ratio of IC50 for human KBV1 cells to IC50 for human KB cells. It counts as functional. The procedure, abridged: (§1)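 Resistance ratio: IC50 in KB 8.5 or KB V1 cells divided by IC50 in parental KB cells, each IC50 from 10-concentration duplicate dose–response curves; ratio near 1 means no resistance.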
For data set [5], the system named is KB. The data set can be described thus: Ratio of IC50 for human KB 8.5 cells to IC50 for human KB cells. It counts as functional. A digest of the protocol:
as §1

A short description of data set [6]: Aqueous solubility at pH 7.4 by shake flask method. The class given is physicochemical.
Data set [7] can be described thus: Metabolic stability in female nude mouse liver microsomes at 1 uM after 30 mins. It counts as ADME, Microsome. The procedure, abridged: (§2)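 Liver microsomes (1 mg/mL) from each species and sex were incubated with compound for 30 min at 37 °C in the presence of NADPH. Read-out was metabolic half-life (t1/2).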
On the technique in general: Liver microsomes are vesicles of endoplasmic reticulum, rich in cytochrome P450 enzymes.

A short description of data set [8]: Metabolic stability in male Sprague-Dawley rat liver microsomes at 1 uM after 30 mins. The class given is ADME, Microsome. A digest of the protocol:
as §2

Data set [9] is described as follows: Metabolic stability in female Sprague-Dawley rat liver microsomes at 1 uM after 30 mins. The class given is ADME, Microsome. A digest of the protocol: as §2
A short description of data set [10]: Metabolic stability in male Beagle dog liver microsomes at 1 uM after 30 mins. It counts as ADME, Canis lupus familiaris, Microsome. A digest of the protocol:
as §2

Data set [11] can be described thus: Metabolic stability in male cynomolgus monkey liver microsomes at 1 uM after 30 mins. It counts as ADME, Macaca fascicularis, Microsome. The procedure, abridged:
as §2

Data set [12] can be described thus: Metabolic stability in male human liver microsomes at 1 uM after 30 mins. The class given is ADME, Microsome. A digest of the protocol:
as §2

The nature of data set [13]: Volume of distribution in rat. It counts as ADME, organism-based. The settings on record: in vivo. A digest of the protocol:
(§3)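 Rat pharmacokinetic parameters were derived by non-compartmental, model-independent analysis.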

A short description of data set [14]: Clearance in rat. The class given is ADME, organism-based. The settings on record: in vivo. The procedure, abridged:
as §3

Data set [15] is described as follows: Half life in rat. The class given is ADME, organism-based. As to conditions: in vivo. The procedure, abridged:
as §3

A short description of data set [16]: Bioavailability in rat. The class given is ADME, organism-based. As to conditions: in vivo. The procedure, abridged:
as §3

A further data set concerns NCI-H460. The data set can be described thus: Antitumor activity against human H460 cells xenografted in Foxn1nu mouse assessed as reduction in tumor growth at 2.5 to 10 mg/kg, po. The class given is functional, organism-based. The procedure, abridged:
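Female NU/NU-Foxn1nu mice were injected s.c. in the flank with 1 × 10⁶ H460 cells per animal and staged (randomized) when tumors reached about 100 mg. Compound was given by oral gavage in Klucel on days 0 and 7 after staging. Controls received vehicle only, i.v. Nine animals per group; tumor mass was followed over days.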

A further data set has as its system LOX. As to the kind of experiment: Antitumor activity against human LOX cells xenografted in Foxn1nu mouse assessed as reduction in tumor growth at 1 to 6 mg/kg, iv. The class given is functional, organism-based. The procedure, abridged: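 LOX melanoma cells (2 × 10⁶ per animal) were implanted s.c. in the flank of female NU/NU-Foxn1nu mice, which were staged at about 100 mg tumor mass. Compound was dosed i.v. in 0.9% saline on days 1, 5 and 9 after staging, with a vehicle-only i.v. control. Five mice per group. Relative tumor growth = mean tumor mass on day d / group mean on day 0.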

The nature of data set [17]: Induction of tubulin polymerization.

In general, IC50 refers to the concentration needed to halve the response being measured. A word on the thermodynamic solubility: it is solubility found after equilibrating the solid with the medium. One may read the half-life as how long it takes for the measured level to halve. For orientation: Vd means the apparent volume that relates the amount in the body to the concentration in plasma or blood. As usually defined, the clearance is a measure of how efficiently the substance is removed, as volume per time. Broadly, the bioavailability is the share of a dose that reaches the circulation, judged against a reference dose that is usually intravenous.

≈ marks a conversion by molar mass, not a printed value. Calls of active or inactive are those of the source. No cut-off for these calls is given here.

`C[C@H](Nc1nc(-n2cccn2)nc(Cl)c1-c1c(F)cc(F)cc1F)C(F)(F)F` returned an IC50 in the data set with COLO 205 (Homo sapiens, COLO 205, 24 h) of 19 nM.
On the same count and under the same terms, under `Fc1cc(F)c(-c2c(Cl)nc(-c3cccs3)nc2NCC(F)(F)F)c(F)c1` stands 3460 nM; under `Fc1cc(F)c(-c2c(Cl)nc(-c3ccco3)nc2NCC(F)(F)F)c(F)c1`, 232 nM.
As for `CNCCCOc1cc(F)c(-c2c(Cl)nc(-c3ccccn3)nc2N[C@@H](C)C(F)(F)F)c(F)c1` [listing 1 of 3 here], the IC50 in the data set with KB [1] came out at 6.2 nM; in [2], 21 nM; in data set [3] it was 423 nM. Also, the “Ratio IC50” value in data set [4] was determined as 68.
Consider `CNCCCOc1cc(F)c(-c2c(Cl)nc(-n3cccn3)nc2N[C@@H](C)C(F)(F)F)c(F)c1` [listing 1 of 3 here], for which the midpoint of inhibition with COLO 205 (Homo sapiens, COLO 205, 24 h), the IC50, lay at 2.4 nM.
As to `CN(C)CCCCOc1cc(F)c(-c2c(Cl)nc(-c3cnccn3)nc2NCC(F)(F)F)c(F)c1`, in the data set on COLO 205 (Homo sapiens, COLO 205, 24 h), the midpoint of inhibition, the IC50, lay at 32 nM.
On the same count and under the same terms, the same measure for `Fc1cc(F)c(-c2c(Cl)nc(-n3ccnc3)nc2NCC(F)(F)F)c(F)c1`: 3030 nM.
For the molecule `CNCCCOc1cc(F)c(-c2c(Cl)nc(-c3cnccn3)nc2N[C@@H](C)C(F)(F)F)c(F)c1` [listing 1 of 3 here], the IC50 in the data set with COLO 205 (colo 205) was 6.9 nM; in the data set on KB [1], 7 nM; in data set [2] it was 24 nM; in data set [3] it was 405 nM. Moreover, the “Ratio IC50” value in the data set on KB [5] came to 3.4; in data set [4], 58. Besides, the solubility (thermodynamic) in [6] stood at 540 µg/mL (≈ 1070 µM). For the same molecule, the half-life at 1 µM in data set [7], in data set [8], in data set [9], in data set [10], in data set [11] and in data set [12] was greater than 1 h throughout. The Vd in [13] worked out at 14 L/kg. This molecule also gave a clearance in data set [14] of 21 mL/min/kg. Also, the half-life in [15] is 8.6 h. This molecule displayed a bioavailability in [16] of 100%.
Take `Cn1ccnc1-c1nc(Cl)c(-c2c(F)cc(F)cc2F)c(NCC(F)(F)F)n1`: the IC50 in the data set with COLO 205 (Homo sapiens, COLO 205, 24 h) worked out at 77 nM.
`Fc1cc(F)c(-c2c(Cl)nc(-n3cccn3)nc2NCC(F)(F)F)c(F)c1` yielded an IC50 in the data set with COLO 205 (Homo sapiens, COLO 205, 24 h) of 53 nM.
Regarding `CN(C)CCOc1cc(F)c(-c2c(Cl)nc(-c3cnccn3)nc2NCC(F)(F)F)c(F)c1`, the IC50 in the data set on COLO 205 (Homo sapiens, COLO 205, 24 h) amounted to 128 nM.
Still for that read-out and setting: the same measure for `Fc1cc(F)c(-c2c(Cl)nc(-c3nccc4ccccc34)nc2NCC(F)(F)F)c(F)c1`: 4680 nM; for `Fc1cc(F)c(-c2c(Cl)nc(-c3ccc4ccccc4n3)nc2NCC(F)(F)F)c(F)c1`: 250 nM; for `CN(C)CCCOc1cc(F)c(-c2c(Cl)nc(-n3ccnc3)nc2NCC(F)(F)F)c(F)c1`: 682 nM.
In turn, `Fc1cc(F)c(-c2c(Cl)nc(-c3cccnc3)nc2NCC(F)(F)F)c(F)c1` yielded an IC50 with COLO 205 (Homo sapiens, COLO 205, 24 h) of 3930 nM.
The same measure, in the same setting: the same measure for `CN(C)CCCOc1cc(F)c(-c2c(Cl)nc(-c3ncccn3)nc2NCC(F)(F)F)c(F)c1`: 49 nM.
As to `CNCCCOc1cc(F)c(-c2c(Cl)nc(-c3cnccn3)nc2N[C@@H](C)C(F)(F)F)c(F)c1` [listing 2 of 3 here], the result (with NCI-H460; with LOX; in [17]) was Active.
In turn, `Fc1cc(F)c(-c2c(Cl)nc(-c3ccccn3)nc2NCC(F)(F)F)c(F)c1` returned an IC50 with COLO 205 (Homo sapiens, COLO 205, 24 h) of 39 nM.
With `CC(=O)O[C@H]1C(=O)[C@@]2(C)[C@H]([C@H](OC(=O)c3ccccc3)[C@]3(O)C[C@H](OC(=O)[C@H](O)[C@@H](NC(=O)c4ccccc4)c4ccccc4)C(C)=C1C3(C)C)[C@]1(OC(C)=O)CO[C@@H]1C[C@@H]2O` [PACLITAXEL], the IC50 in the data set with COLO 205 (Homo sapiens, COLO 205, 24 h) is 3.3 nM; in data set [3] it was 2010 nM.
Take `CN(C)CCCOc1cc(F)c(-c2c(Cl)nc(-c3cnccn3)nc2NCC(F)(F)F)c(F)c1` [listing 1 of 2 here]: the IC50 with COLO 205 (colo 205) is 22 nM; in the data set on KB [1] it was 20 nM; in [2], 24 nM; in data set [3] it was 99 nM. For the same molecule, the “Ratio IC50” value with KB [5] turned out to be 1.2; in [4] it was 5.
Consider `CC[C@]1(O)C[C@H]2CN(CCc3c([nH]c4ccccc34)[C@@](C(=O)OC)(c3cc4c(cc3OC)N(C=O)[C@H]3[C@@](O)(C(=O)OC)[C@H](OC(C)=O)[C@]5(CC)C=CCN6CC[C@]43[C@@H]65)C2)C1` [VINCRISTINE], for which the IC50 in the data set with COLO 205 (Homo sapiens, COLO 205, 24 h) worked out at 2.6 nM; in the data set with KB [1], 2.2 nM; in data set [2], 58 nM; in data set [3], 2040 nM. Also, the “Ratio IC50” value in data set [4] was 925.
`CNCCCOc1cc(F)c(-c2c(Cl)nc(-c3cnccn3)nc2N[C@@H](C)C(F)(F)F)c(F)c1` [listing 3 of 3 here] returned an IC50 in the data set with COLO 205 (Homo sapiens, COLO 205, 24 h) of 8.9 nM.
On the same count and under the same terms, the same measure for `Fc1cc(F)c(-c2c(Cl)nc(-c3ccncc3)nc2NCC(F)(F)F)c(F)c1`: greater than 5000 nM.
Same read-out and setting: the same measure for `CNCCCOc1cc(F)c(-c2c(Cl)nc(-c3ccccn3)nc2N[C@@H](C)C(F)(F)F)c(F)c1` [listing 2 of 3 here]: 5.2 nM; for `Fc1cc(F)c(-c2c(Cl)nc(-c3ncccn3)nc2NCC(F)(F)F)c(F)c1`: 265 nM.
The same measure, in the same setting: the same measure for `C[C@H](Nc1nc(-c2cnccn2)nc(Cl)c1-c1c(F)cc(F)cc1F)C(F)(F)F`: 51 nM.
Take `Fc1cc(F)c(-c2c(Cl)nc(-c3cnccn3)nc2NCC(F)(F)F)c(F)c1`: in the data set on COLO 205 (Homo sapiens, COLO 205, 24 h), the IC50 turned out to be 84 nM.
The molecule `Fc1cc(F)c(-c2c(Cl)nc(-c3cc4ccccc4cn3)nc2NCC(F)(F)F)c(F)c1` displayed an IC50 in the data set on COLO 205 (Homo sapiens, COLO 205, 24 h) of 119 nM.
Same read-out and setting: under `CN(C)CCCOc1cc(F)c(-c2c(Cl)nc(-c3cnccn3)nc2NCC(F)(F)F)c(F)c1` [listing 2 of 2 here] stands 18 nM.
In the case of `CNCCCOc1cc(F)c(-c2c(Cl)nc(-n3cccn3)nc2N[C@@H](C)C(F)(F)F)c(F)c1` [listing 2 of 3 here], the IC50 in the data set with KB [1] stood at 2.4 nM; in data set [2], 32 nM; in [3] it was 569 nM. Also, the “Ratio IC50” value was 13 in the data set on KB [5] and 237 in [4].
For the molecule `CNCCCOc1cc(F)c(-c2c(Cl)nc(-n3cccn3)nc2N[C@@H](C)C(F)(F)F)c(F)c1` [listing 3 of 3 here], the result in data set [17] was Active.
Turning to `C[C@H](Nc1nc(-c2ccccn2)nc(Cl)c1-c1c(F)cc(F)cc1F)C(F)(F)F`, the IC50 in the data set with COLO 205 (Homo sapiens, COLO 205, 24 h) was 29 nM.
Consider `CNCCCOc1cc(F)c(-c2c(Cl)nc(-c3ccccn3)nc2N[C@@H](C)C(F)(F)F)c(F)c1` [listing 3 of 3 here], for which the outcome in data set [17] was Active.
